RGS4 inh: RGS4 inhibitors, primary screen, cell-based, HEK293 M3R inducible RGS4, calcium flux; B-score at 10 µM; 310,000 tested, 0.45% active; Fluo-4 calcium flux; hits give high values; triggered by carbachol at its EC20; AID 463165, 2010;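 active = B-score, a plate-corrected calcium signal, over three deviations above library mean, with baseline fluorescence within five deviations of library mean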;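 also: RGS4 expression induced by doxycycline in cells with stable M3 receptor; B-score is computed from the integrated fluorescence ratio over baseline after carbachol; higher B-score means a larger calcium signal and so more RGS4 inhibition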
Target sequence (P49798 whole entry, looked up): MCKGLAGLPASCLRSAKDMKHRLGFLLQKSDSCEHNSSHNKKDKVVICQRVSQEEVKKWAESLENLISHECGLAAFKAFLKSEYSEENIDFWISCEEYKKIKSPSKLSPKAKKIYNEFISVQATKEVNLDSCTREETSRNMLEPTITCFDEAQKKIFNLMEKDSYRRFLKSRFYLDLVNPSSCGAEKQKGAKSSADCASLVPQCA
MrgX1 antagonist: antagonists of human MrgX1 receptor, primary screen, HEK293 cells, Fluo-4 calcium flux; AID 588676, 2011; 310,000 tested, 1.3% active; Mas-related G-protein coupled receptor member X1 (Homo sapiens), Q96LB2; B-score at 10 µM; BAM8-22 antagonism; hits give low values;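 active = calcium-response B-score plate-corrected more than 3 library SD below zero, starting fluorescence within 5 deviations, no agonist response on first addition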;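 also: peak minus trough fluorescence over baseline after final BAM8-22 challenge near maximal dose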
Target sequence (Q96LB2 whole entry, looked up): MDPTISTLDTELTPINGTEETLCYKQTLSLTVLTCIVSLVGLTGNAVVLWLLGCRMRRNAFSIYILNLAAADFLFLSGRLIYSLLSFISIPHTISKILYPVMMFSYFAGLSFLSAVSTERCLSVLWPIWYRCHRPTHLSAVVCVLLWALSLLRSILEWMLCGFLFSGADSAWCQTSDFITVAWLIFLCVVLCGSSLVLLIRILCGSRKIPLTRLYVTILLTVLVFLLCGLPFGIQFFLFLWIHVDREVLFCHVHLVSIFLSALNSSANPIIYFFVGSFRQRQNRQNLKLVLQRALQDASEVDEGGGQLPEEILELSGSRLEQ
RGS4 act: RGS4 potentiators or activators, primary screen, cell-based, HEK293 M3R inducible RGS4, calcium flux. 310,000 tested, 0.92% active. carbachol calcium flux Fluo4; hits give low values. B-score at 10 µM;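 active = B-score of the integrated calcium signal more than 4 SD below the library mean, with starting fluorescence not abnormally high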;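 also: negative B-score means reduced calcium response which marks RGS4 activation or potentiation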
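Also added: carbachol at ECmax as muscarinic agonist stimulus; Assay system: HEK293 cells with stable M3R and inducible RGS4; Timing: overnight RGS4 induction, 30 min dye load 37 °C, 20 min compound RT; Measured by: Fluo4-AM (2 µM) calcium-flux fluorescence, kinetic read.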
MrgX1 agonist: agonists of human MrgX1 receptor, primary screen, HEK293 cells, Fluo-4 calcium flux. Mas-related G-protein coupled receptor member X1 (Homo sapiens), Q96LB2. Fluo-4 calcium fluorescence, agonist mode; hits give high values. B-score at 10 µM. 310,000 tested, 0.44% active. AID 588627, 2011;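 active = calcium response B-score plate-corrected fluorescence ratio at least 3 library SD, with starting fluorescence B-score inside 5 SD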
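Material – MrgX1-expressing HEK293 cells · Input – 15,000 cells seeded per well · Dosing – compound as first of three additions · Times – overnight seeding, then 1 h dark dye loading · Measured by – kinetic Fluo-4 NW fluorescence of intracellular calcium · Read-out – B-scored fluorescence response ratio · Benchmarks – positive and negative control wells on each plate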
MrgX1 PAM: positive allosteric modulators of MrgX1, primary screen, HEK293 cells, Fluo-4 calcium flux; Mas-related G-protein coupled receptor member X1 (Homo sapiens), Q96LB2; FDSS; hits give high values; B-score at 10 µM; 310,000 tested, 0.63% active; AID 588675, 2011;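 active = plate-corrected calcium response at least 3 library SD above typical, normal starting fluorescence, not activating the receptor alone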;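 also: compound read alongside a low EC10 to EC30 dose of BAM8-22 agonist; peak minus trough fluorescence over baseline measured at the second addition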
MrgX1 PAM conf: MrgX1 positive allosteric modulators, duplicate retest, confirmation, HEK293 cells, Fluo-4 calcium flux; shares compounds with MrgX1 PAM; Fluo-4 calcium fluorescence, FDSS; activation (ratio percentage), % at 10 µM; 1,200 tested, 13% active; AID 602413, 2012;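 active = ratio at least 3 SD above the weak peptide control, stable starting fluorescence, no direct agonism earlier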;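 also: compound followed by low BAM8-22 agonist challenge near EC20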
HEK293 Ca flux: nonspecific calcium signal in parental HEK293, confirmation, counter-screen for MrgX1 antagonist project, parental HEK293 cells, Fluo-4 calcium flux; Fluo-4 calcium fluorescence, FDSS; fluorescence ratio F(max-min)/F0 at 10 µM; 4,000 tested, 2% active; AID 624111, 2012; shares compounds with MrgX1 antagonist;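 active = duplicate-averaged calcium fluorescence ratio at least three times the standard deviation of buffer wells, a nonspecific response in parental cells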
HEK293 Ca counter: calcium response in parental HEK293 cells, primary screen, counter-screen for MrgX1 allosteric activator project, cell-based, Fluo-4 calcium flux, duplicate; Fluo-4 fluorescence ratio; hits give high values; fluorescence ratio F(max-min)/F0 at 10 µM; AID 624114, 2012; 4,000 tested, 0.4% active; shares compounds with MrgX1 antagonist;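 active = calcium fluorescence ratio, averaged over duplicates, at least 3 SD of the buffer-well ratio, meaning a nonspecific response in receptor-free cells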;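 also: untransfected parental HEK293 lacking MrgX1 used as counterscreen for MrgX1 allosteric activators; fluorescence change taken during the second addition on a kinetic imager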
HEK293 Ca cntr2: calcium response in parental HEK293 cells, primary screen, counter-screen for MrgX1 agonist project, cell-based, Fluo-4 calcium flux, duplicate, agonist mode; shares compounds with MrgX1 antagonist; fluorescence ratio F(max-min)/F0 at 10 µM; 4,000 tested, 8.7% active; Fluo-4 calcium fluorescence (FDSS); hits give high values;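 active = calcium fluorescence ratio at least three times the spread of buffer wells, meaning a non-specific response in parental cells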
Numbers without * were called inactive; i = inactive; x = no result shown. Rows were chosen to be rich in hits. Some 3.5% of all compounds tested hit in one or more screens of this group.

SMILES | RGS4 inh | MrgX1 antagonist | RGS4 act | MrgX1 agonist | MrgX1 PAM | MrgX1 PAM conf | HEK293 Ca flux | HEK293 Ca counter | HEK293 Ca cntr2
O=C1NN(c2ccccc2)C(=O)/C1=C/c1coc2ccccc2c1=O | i | i | i | i | i | x | x | x | x
Cc1noc(NS(=O)(=O)c2ccc(N/C=C/C(=O)c3ccc4c(c3)OCO4)cc2)c1C | i | i | i | i | i | x | x | x | x
C=CCn1c(=O)c(C(=O)NCCNCC)c(O)c2ccccc21 | i | i | i | i | i | x | x | x | x
CC(NC(=O)c1ccc(N)cc1)c1ccccc1 (centres undefined) | i | i | i | i | 7.4* | i | i | i | i
CCOC(=O)c1ccc(NC(=S)N2CCCC(C(=O)N3CCCC3)C2)cc1 (centres undefined) | i | i | i | i | i | x | x | x | x
CN(C)C(=O)NC(NC(=S)Nc1ccccc1)C(Cl)(Cl)Cl (centres undefined) | i | i | i | i | i | x | x | x | x
C=C[C@@]1(C)CC(=O)[C@]2(O)[C@@]3(C)[C@@H](O)CCC(C)(C)[C@@H]3[C@H](OC(C)=O)[C@H](O)[C@@]2(C)O1 | i | i | i | i | 7.72* | i | i | i | i
O=C(CC1C(=O)NCCN1Cc1ccccc1)NCCN1CCCCC1=O (centres undefined) | i | i | i | i | 9.38* | i | i | i | i
CC(=O)N(C)c1ccc(NS(=O)(=O)Cc2ccccc2)cc1 | i | i | i | i | i | x | x | x | x
CCCN1C2CCCC1CC(NC(=O)Nc1cccc(C(C)=O)c1)C2 (centres undefined) | i | i | i | i | i | x | x | x | x
COc1ccc2[nH]c(=O)c(CN(Cc3nnnn3Cc3ccco3)C3CCCCC3)cc2c1 | i | i | i | i | 9.28* | i | i | i | i
CC(C)[C@@H](COc1ccccc1)N1CCN(Cc2ccccc2)CCC1=O | i | i | i | i | 14.2* | i | i | i | i
COc1ccc(Cc2nc3ccc(C(=O)N4C[C@@H](C)O[C@@H](C)C4)cc3o2)cc1OC | i | i | i | i | i | x | x | x | x
Cc1ccccc1C(=O)N1CCN(c2ccc(N3CCOCC3)nn2)CC1 | i | i | i | i | i | x | x | x | x
O=[n+]1cc(-c2ccc(Cl)cc2)n([O-])c2c1CCC2 | i | i | i | i | i | x | x | x | x
Nc1nc(Cl)cc(Sc2ccc(F)cc2)n1 | i | i | i | i | 6.73* | i | i | i | i
O=C(Nc1nc(-c2ccccc2)ns1)c1cccs1 | i | i | i | i | 7.47* | 2.7%* | i | i | i
CCCCNS(=O)(=O)c1cc(-c2nn(C)c(=O)c3ccccc23)ccc1C | i | i | i | i | i | x | x | x | x
COc1ccc(C(=O)c2ccc(N(C)C)cc2)c(OC)c1 | i | i | i | i | 8.72* | i | i | i | i
Cc1nc(Nc2ccccc2F)c2oc3ccccc3c2n1 | i | i | i | i | 6.96* | i | i | i | i
OCCn1c(-c2ccc(F)cc2)csc1=Nc1ccccc1 | i | i | i | i | 13.4* | i | i | i | i
COc1ccc(-c2cc(C(F)(F)F)n3ncc(C(=O)N(C)Cc4ccccc4)c3n2)cc1 | i | i | i | i | 6.94* | i | i | i | i
Cc1ccc(NC2=C(Cl)C(=O)OC2OC(=O)c2ccc(C)cc2)cc1 (centres undefined) | i | i | i | i | 8.6* | i | i | i | i
O=c1oc2ccc(Br)cc2cc1S(=O)(=O)c1ccc(F)cc1 | i | i | i | i | i | x | x | x | x
CCc1ccc2c(c1)[C@H]1OCC[C@H]1[C@@H](c1cccs1)N2 | i | i | i | i | 9.47* | i | i | i | i
SMILES | RGS4 inh | MrgX1 antagonist | RGS4 act | MrgX1 agonist | MrgX1 PAM | MrgX1 PAM conf | HEK293 Ca flux | HEK293 Ca counter | HEK293 Ca cntr2
CCOC(=O)c1sc(=NC(=O)COc2ccccc2)n(C)c1C | i | i | i | i | 10.5* | i | i | i | i
COc1ccc(/C=N/Nc2nc(-c3cccc(S(=O)(=O)N4CCCC4)c3)cs2)cc1OC | i | i | i | i | i | x | x | x | x
Cc1ccccc1N1C(=O)C2C3CCC(O3)C2C1=O (centres undefined) | i | i | i | i | 18.7* | i | i | i | i
CC(=O)c1ccc(Nc2cc(C)nc3c(C)cccc23)cc1 | i | i | i | i | i | x | x | x | x
O=C(c1ccc(S(=O)(=O)N2CCOCC2)cc1)N1CCN(c2cccc(Cl)c2)CC1 | i | i | i | i | i | x | x | x | x
Cc1ccc(OCC(=O)NCc2ccccn2)c(Br)c1 | i | i | i | i | i | x | x | x | x
CN(C)c1ccc(NS(=O)(=O)c2cc(Cl)ccc2Cl)cc1 | i | i | i | i | i | x | x | x | x
COC(=O)c1ccc(-c2noc(CN(C)CCC3CCCCO3)n2)cc1 (centres undefined) | i | i | i | i | i | x | x | x | x
COC(=O)c1ccccc1NC(=O)COC(=O)C1CCCCC1 | i | i | i | i | 8.3* | i | i | i | i
CC1Cc2ccccc2N1C(=O)C1CCCN(S(=O)(=O)c2cccc3cccnc23)C1 (centres undefined) | x | i | x | i | 8.91* | 8.6%* | i | i | i
O=C(/C=C/c1c(Cl)nc2ccccn12)N1CCN(c2ccc(F)cc2)CC1 | i | i | i | i | i | x | x | x | x
c1ccc2c(CCNc3ncnc4nc[nH]c34)c[nH]c2c1 | i | i | i | i | 7.01* | 9.4%* | i | i | i
O=c1[nH]c(Cc2ccccc2)nc2c1oc1ccccc12 | i | i | i | i | i | x | x | x | x
COc1ccc(CNc2ccccc2)cc1Br | i | i | i | i | 9.41* | i | i | i | i

Screening data deposited in PubChem BioAssay by Johns Hopkins Ion Channel Center.
